Experimental data as given in ChEMBL document CHEMBL4118075, “Thiophene/thiazole-benzene replacement on guanidine derivatives targeting α2-Adrenoceptors” (Eur J Med Chem, 2017).
The source made the active and inactive calls. The calls are words filed in the database; no cut-off is given here.

What was measured:
[1] = biological target: T1, Adrenergic receptor alpha-2 (Homo sapiens, UniProt P08913+P18825+P18089); assay: Displacement of [3H]RX821002 from alpha2 adrenergic receptor in human brain prefrontal cortex membranes after 30 mins by microbeta liquid scintillation spectrometry; set-up: species or system Membrane
T1 sequence (P08913 whole entry): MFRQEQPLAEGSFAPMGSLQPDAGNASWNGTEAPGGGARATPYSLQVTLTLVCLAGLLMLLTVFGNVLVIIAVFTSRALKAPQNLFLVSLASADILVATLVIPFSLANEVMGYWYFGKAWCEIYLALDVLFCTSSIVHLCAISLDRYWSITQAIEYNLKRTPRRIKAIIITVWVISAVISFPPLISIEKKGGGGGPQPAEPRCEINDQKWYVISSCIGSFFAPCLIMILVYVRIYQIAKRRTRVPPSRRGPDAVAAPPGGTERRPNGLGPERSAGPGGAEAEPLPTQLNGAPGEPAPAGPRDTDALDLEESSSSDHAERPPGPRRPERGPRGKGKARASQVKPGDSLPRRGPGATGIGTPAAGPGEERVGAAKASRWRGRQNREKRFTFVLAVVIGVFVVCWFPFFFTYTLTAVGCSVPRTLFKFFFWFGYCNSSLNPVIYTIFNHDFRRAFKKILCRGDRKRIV
T1 sequence (P18825 whole entry): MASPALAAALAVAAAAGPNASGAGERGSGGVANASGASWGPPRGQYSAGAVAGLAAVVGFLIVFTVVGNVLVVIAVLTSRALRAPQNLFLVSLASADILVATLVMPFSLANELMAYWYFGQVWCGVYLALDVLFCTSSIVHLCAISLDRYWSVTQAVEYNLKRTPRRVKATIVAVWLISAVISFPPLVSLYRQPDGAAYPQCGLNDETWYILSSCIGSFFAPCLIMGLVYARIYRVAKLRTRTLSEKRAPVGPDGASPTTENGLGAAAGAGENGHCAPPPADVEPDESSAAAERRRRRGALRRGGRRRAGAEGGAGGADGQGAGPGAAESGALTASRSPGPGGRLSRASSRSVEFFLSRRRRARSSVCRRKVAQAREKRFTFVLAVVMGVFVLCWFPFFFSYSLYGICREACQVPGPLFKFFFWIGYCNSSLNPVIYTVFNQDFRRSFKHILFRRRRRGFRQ
T1 sequence (P18089 whole entry): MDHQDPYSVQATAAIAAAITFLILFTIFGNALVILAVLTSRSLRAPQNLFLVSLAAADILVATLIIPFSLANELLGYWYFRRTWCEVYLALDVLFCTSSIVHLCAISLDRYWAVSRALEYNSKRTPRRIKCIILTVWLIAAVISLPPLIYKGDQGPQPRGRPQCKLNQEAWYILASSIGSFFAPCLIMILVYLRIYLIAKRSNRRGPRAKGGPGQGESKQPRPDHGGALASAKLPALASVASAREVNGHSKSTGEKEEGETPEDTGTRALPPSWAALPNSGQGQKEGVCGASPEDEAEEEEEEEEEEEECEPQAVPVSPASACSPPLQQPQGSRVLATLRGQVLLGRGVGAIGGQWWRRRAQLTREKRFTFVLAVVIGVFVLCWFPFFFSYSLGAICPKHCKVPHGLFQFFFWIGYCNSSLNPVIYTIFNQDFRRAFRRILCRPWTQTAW
How it was run: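 Competition binding on post-mortem human PFC P2 membranes in 50 mM Tris-HCl pH 7.5. [3H]RX821002 at 2 nM; competitor at 10 concentrations from 10⁻¹² to 10⁻³ M; 30 min at 25 °C. Vacuum filtration on GF/C, scintillation counting. Nonspecific binding defined with adrenaline 10⁻⁵ M. Ki from nonlinear regression with a one-site model.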

[2] = biological target: T2, Adrenergic receptor alpha-2 (Homo sapiens) (UniProt P08913+P18825+P18089); assay: Agonist activity at alpha2 adrenergic receptor in human brain prefrontal cortex membranes assessed as stimulation of [35S]GTPgammaS binding at 10^-12 to 10^-3 M after 120 mins by microbeta liquid scintillation spectrometry; assay type: functional; conditions: Membrane
How it was run: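 GTPγS exchange in human prefrontal cortex P2 membranes (20 µg/well) with 0.5 nM [35S]GTPγS, in EGTA/MgCl₂/100 mM NaCl/GDP/Tris pH 7.4 buffer. Ten concentrations from 10⁻¹² to 10⁻³ M; 30 °C for 120 min with shaking. Filtered on GF/C and scintillation counted; nonspecific binding with 10 µM GTPγS. EC50 and Emax expressed as % over basal binding.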

[3] = biological target: T2, Adrenergic receptor alpha-2 (Homo sapiens); assay: Agonist activity at alpha2 adrenergic receptor in human brain prefrontal cortex membranes assessed as stimulation of [35S]GTPgammaS binding at 10^-5 M after 120 mins in presence of antagonist RX821002 by microbeta liquid scintillation spectrometry; assay type: functional; conditions: Membrane
[4] = biological target: T1, Adrenergic receptor alpha-2; assay: Activity at alpha2 adrenergic receptor in human brain prefrontal cortex membranes assessed as effect on UK14304-induced [35S]GTPgammaS binding by measuring UK14304 EC50 at 10^-5 M after 120 mins by microbeta liquid scintillation spectrometry (reference value: 0.4 +/- 0.01 uM); assay type: functional, Membrane
[5] = biological target: T2, Adrenergic receptor alpha-2 (Homo sapiens); assay: Activity at alpha2 adrenergic receptor in human brain prefrontal cortex membranes assessed as effect on UK14304-induced [35S]GTPgammaS binding at 10^-5 M after 120 mins by microbeta liquid scintillation spectrometry (reference value: 132 +/- 2%); assay type: functional; conditions: Membrane

Ki [1]	Activity [2]	Activity [3]	EC50 [4]	Emax [5]	Compound
> 100000 nM					COC(=O)c1ccsc1NC(=N)N.Cl
156 nM	Active	inactive	10700 nM	124%	Cl.N=C(N)Nc1cc2c(s1)CCCCC2
706 nM	inactive		1500 nM	126%	Cl.N=C(N)Nc1nc2c(s1)CCC2
1968 nM					Cl.N=C(N)Nc1ccsc1
> 100000 nM					CCOC(=O)c1c(NC(=N)N)sc2c1CCCCC2.Cl
87.9 nM	inactive		500 nM	111%	Cl.N=C(N)Nc1cc2c(s1)CCC2
3928 nM					Cl.N=C(N)NCc1cccs1
1198 nM					Cl.N#Cc1c(NC(=N)N)sc2c1CCCCC2
66530 nM					CCOC(=O)c1c(C)csc1NC(=N)N.Cl
30150 nM					CCOC(=O)c1c(NC(=N)N)sc2c1CCC2.Cl
2215 nM					Cl.N#Cc1c(NC(=N)N)sc2c1CCC2
733 nM	inactive		6600 nM	128%	Cl.N#Cc1c(NC(=N)N)sc2c1CCCC2
1205 nM	inactive		11400 nM	105%	Cl.N=C(N)Nc1nc2c(s1)CCCC2
31.3 nM	inactive		800 nM	111%	Cl.N=C(N)Nc1cc2c(s1)CCCC2
9086 nM					CCOC(=O)c1c(NC(=N)N)sc2c1CCCC2.Cl
751 nM			1700 nM	117%	Cl.N=C(N)NCCc1cccs1
> 100000 nM					COC(=O)c1sccc1NC(=N)N.Cl
